Active and inactive are the calls of the source.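 Rule for the calls, unless noted: active = viability at or below 30% in both replicate assays; inconclusive = viability at or below 30% in just one of the two assays; inactive = the rest.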
Columns and labels:
[1] = reducers of endogenous Her2 protein level, primary screen, SKBR3 breast tumor cells, AlphaScreen, ATP viability (AID 461;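 active = Her2 level under about 52% in both replicate screens, with viability over 70% of control, limit read from the data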;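 for Her2 level: lower value means less Her2 protein in the cells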;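 for viability: percent of carrier control wells set as 100% viability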); conditions: 18-24 h, measured here: SKBR3 viability, ATP luminescence, at 10 µM
[2] = target: Receptor tyrosine-protein kinase erbB-2 (Homo sapiens) (UniProt P04626); test: as above; conditions: 18-24 h, at 10 µM, stronger effect = lower value
Chain of Receptor tyrosine-protein kinase erbB-2 (Homo sapiens) (P04626 whole entry, looked up): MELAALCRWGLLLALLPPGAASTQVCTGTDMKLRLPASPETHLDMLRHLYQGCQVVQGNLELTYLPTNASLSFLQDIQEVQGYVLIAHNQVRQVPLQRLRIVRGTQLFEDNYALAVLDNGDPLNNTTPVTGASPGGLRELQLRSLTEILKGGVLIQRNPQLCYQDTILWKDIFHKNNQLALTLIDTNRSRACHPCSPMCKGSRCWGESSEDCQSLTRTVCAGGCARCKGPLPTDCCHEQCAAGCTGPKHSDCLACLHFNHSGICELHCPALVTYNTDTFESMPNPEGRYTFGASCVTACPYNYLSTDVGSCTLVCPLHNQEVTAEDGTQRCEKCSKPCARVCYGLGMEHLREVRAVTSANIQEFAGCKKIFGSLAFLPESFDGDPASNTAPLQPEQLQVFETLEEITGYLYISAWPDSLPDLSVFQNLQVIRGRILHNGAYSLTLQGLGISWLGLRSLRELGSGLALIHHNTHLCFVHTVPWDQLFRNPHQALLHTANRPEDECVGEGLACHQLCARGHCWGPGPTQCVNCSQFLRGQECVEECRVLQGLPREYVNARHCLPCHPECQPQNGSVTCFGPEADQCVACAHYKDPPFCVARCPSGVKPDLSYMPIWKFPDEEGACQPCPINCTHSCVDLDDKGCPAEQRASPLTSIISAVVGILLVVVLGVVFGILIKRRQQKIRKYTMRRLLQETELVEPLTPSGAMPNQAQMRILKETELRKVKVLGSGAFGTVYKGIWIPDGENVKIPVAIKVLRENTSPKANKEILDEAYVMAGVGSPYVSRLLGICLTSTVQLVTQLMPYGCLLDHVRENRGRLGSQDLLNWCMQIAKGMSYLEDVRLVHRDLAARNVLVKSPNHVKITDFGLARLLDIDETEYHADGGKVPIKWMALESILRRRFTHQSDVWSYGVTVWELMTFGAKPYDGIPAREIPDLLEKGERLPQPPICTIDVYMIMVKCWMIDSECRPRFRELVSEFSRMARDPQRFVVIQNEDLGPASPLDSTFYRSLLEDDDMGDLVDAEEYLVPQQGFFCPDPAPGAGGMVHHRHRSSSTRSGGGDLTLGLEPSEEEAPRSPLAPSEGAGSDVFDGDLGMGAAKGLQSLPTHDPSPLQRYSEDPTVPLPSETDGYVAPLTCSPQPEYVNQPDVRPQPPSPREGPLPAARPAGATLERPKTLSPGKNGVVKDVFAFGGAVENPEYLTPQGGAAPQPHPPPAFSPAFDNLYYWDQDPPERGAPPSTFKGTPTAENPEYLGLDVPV

[3] = SK-BR-3 cell growth inhibitors, pilot screen, 24 h, human (AID 572;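 active = viability at or below 10% of carrier control in both of two separate runs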;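 note: compound exposure lasted between 18 and 24 h rather than exactly 24 h; 100% = carrier-treated control wells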); conditions: SK-BR-3 viability, CellTiter-Glo luminescence, at 10 µM, stronger effect = lower value
[4] = HUVEC growth inhibition – cell-based, human, primary screen (AID 575); conditions: HUVEC proliferation, CellTiter-Glo luminescence, 72 h; at 10 µM; stronger effect = lower value;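 note: 100% = median of untreated cell wells with 0.1% DMSO on each plate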
How it was run: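 System – primary HUVEC, no more than 12 passages · Medium – Low-serum (2% FBS) EBM, supplemented · Times – 72 h exposure, 37 °C, 5% CO2, 30 min RT equilibration · Measured by – luminescent ATP assay · Read-out – % viability relative to median vehicle-well signal on each plate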

[5] = growth inhibitors of H69AR lung tumor, primary screen, human, duplicate replicates (AID 580;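 active = viability at or under a set limit in both replicates, limit being median viability minus 3 SD, cut at about 48% in these data, passing the limit was not always enough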;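 note: 100% = mean luminescence of untreated wells and 0% = no signal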); conditions: H69AR lung tumor cells viability, ATP luminescence, 72 h; at 10 µM; stronger effect = lower value
[6] = reversal of MRP1-mediated doxorubicin resistance, pilot screen, H69AR cells, doxorubicin co-treatment (AID 601;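 active = viability loss from added drug above about 55%, and viability with drug at most 40%, in both replicates, limit read from the data, passing the limit was not always enough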); conditions: CellTiter-Glo, 72 h, at 10 µM; for differential viability (reversal): stronger effect = higher value
[7] = 384-well plate pilot, post-Golgi transport modulator project, inhibition of yeast transport mutant growth (AID 636; in the data active = inhibition above about 31%); conditions: absorbance 615 nm, about 18 h, stronger effect = higher value
[8] = growth suppression of yeast trafficking mutant, preliminary HTS, modulators of trafficking downstream of Golgi apparatus project, 1536-format plate, OD 615 nm (AID 637; in the data active = inhibition above about 30%); conditions: yeast transport mutant growth, absorbance 615 nm, 18 h; stronger effect = higher value
[9] = H69AR cells + 2 uM doxorubicin, measured here: viability with 2 uM doxorubicin, stronger effect = lower value
[10] = H69AR cells, compound alone cytotoxicity

SMILES	viability [1] [%]	Her2 level [2]	viability [3]	viability [4]	viability [5]	differential viability (reversal) ([6]; H69AR cells + 2 uM doxorubicin)	viability [6, 9] [%]	viability [6, 10] [%]	inhibition [7]	inhibition [8]
O=S(=O)(NCc1ccccc1)c1ccc2c(c1)OCCO2	124	110% (inactive)	124% (inactive)	97.1% (inactive)	76.8% (inactive)	-7.4% (inactive)	84.2	76.8	-3.9% (inactive)	-2.7% (inactive)
Cc1ncoc1C(=O)Nc1cccc(Cl)c1C	104	114% (inactive)	104% (inactive)	113% (inactive)	101% (inactive)	15.6% (inactive)	85.1	101	-3.78% (inactive)	0.33% (inactive)
Cc1cc(C)nc(N2CCCC(C(=O)Nc3ccc4c(c3)OCO4)C2)n1 (stereo not given)	93	104% (inactive)	93% (inactive)	96.9% (inactive)	98.5% (inactive)	8.88% (inactive)	89.6	98.5	-5.54% (inactive)	-12.3% (inactive)
CC(=O)c1c(C)[nH]c(C(=O)N2CCN(C(=O)c3ccco3)CC2)c1C	85	102% (inactive)	85% (inactive)	94.5% (inactive)	99.1% (inactive)	0.42% (inactive)	98.7	99.1	-2.3% (inactive)	-0.49% (inactive)
O=C(Nc1ccc(N2CCOCC2)c(F)c1)c1ccncc1	97	99% (inactive)	97% (inactive)	114% (inactive)	96.6% (inactive)	12.5% (inactive)	84.2	96.6	-4.27% (inactive)	1.64% (inactive)
COc1ccccc1Nc1nc2ccccc2[nH]1	92	93.5% (inactive)	92% (inactive)	86.3% (inactive)	72.8% (inactive)	-10.6% (inactive)	83.4	72.8	-9.07% (inactive)	-7.94% (inactive)
O=C(c1ccccc1)c1ccc2nc[nH]c2c1	96.5	89.5% (inactive)	96.5% (inactive)	75.4% (inactive)	102% (inactive)	-15.3% (inactive)	117	102	0.26% (inactive)	3.06% (inactive)
Cc1noc(C)c1S(=O)(=O)NCCN1CCN(c2ccccc2)CC1	96	98.5% (inactive)	96% (inactive)	96.4% (inactive)	96.1% (inactive)	3.43% (inactive)	92.7	96.1	-0.79% (inactive)	-0.79% (inactive)
COc1cc(C2C(C#N)=C(N)Oc3cc(N)ccc32)cc(OC)c1OC (stereo not given)	91.5	75% (inactive)	91.5% (inactive)	42.1% (inactive)	32.3% (active)	-28.8% (inactive)	61.1	32.3	-4% (inactive)	8.03% (inactive)
O=C(COc1ccccc1)Nc1ccc(-c2nnc(-c3ccco3)o2)cc1	128	108% (inactive)	128% (inactive)	102% (inactive)	95.5% (inactive)	8.73% (inactive)	86.8	95.5	-6.97% (inactive)	-1.15% (inactive)
O=c1[nH]c(/C(=N\O)c2ccccc2)no1	93.5	82% (inactive)	93.5% (inactive)	83.2% (inactive)	73.2% (inactive)	32.5% (inactive)	40.7	73.2	-0.39% (inactive)	5.74% (inactive)
O=C(COC(=O)CCC(=O)c1cccs1)NCc1ccco1	98	109% (inactive)	98% (inactive)	89.3% (inactive)	79.8% (inactive)	2.55% (inactive)	77.3	79.8	-3.59% (inactive)	-1.5% (inactive)
O=C(C1CCN(S(=O)(=O)Cc2ccccc2)CC1)N1CCN(c2ncccn2)CC1	83	108% (inactive)	83% (inactive)	115% (inactive)	112% (inactive)	22.3% (inactive)	90	112	-0.39% (inactive)	-2.36% (inactive)
CC(=O)Nc1c(Cl)n(C(C)=O)c2ccccc12	85	65% (inactive)	85% (inactive)	71.6% (inactive)	84% (inactive)	-6.37% (inactive)	90.4	84	-7.57% (inactive)	5.5% (inactive)
Cc1cc(C(=O)NCCCc2ccccc2)no1	100	86% (inactive)	100% (inactive)	91.4% (inactive)	107% (inactive)	18.6% (inactive)	88.7	107	-5% (inactive)	-2.83% (inactive)
CCN(CC)S(=O)(=O)c1ccc(C(=O)Oc2ccc3c(c2)OCO3)cc1	101	84% (inactive)	101% (inactive)	86.6% (inactive)	90.5% (inactive)	4.36% (inactive)	86.1	90.5	-5.53% (inactive)	-4.13% (inactive)

Reference: PubChem BioAssay
